# NALP1 yeast inh – NALP1 inflammasome inhibitors in reconstituted yeast, colorimetric, S. cerevisiae, triplicate retest; 280,000 compounds, 0.61% hits; inhibition, % at 10 µM; S. cerevisiae NALP1/ASC/caspase-1 growth, X-gal OD620, 72 h; AID 2071, 2009; in the data active = inhibition mostly above about 24%, no sharp cut-off; inactive = mostly below about 32%
# Mot1-301 SUMO – yeast Mot1-301 growth rescue at high temperature, primary screen, SUMOylation pathway inhibitor project, S. cerevisiae, ATP luminescence, 38.5C. growth rescue, % at 18.8 µM. S. cerevisiae Mot1-301 growth rescue; percent above DMSO median, 100 means doubled. AID 2716, 2010. 320,000 compounds, 1% hits;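 active = every valid replicate shows activation above 250% relative to neutral control wells; inactive = the rest, any valid replicate at or below 250%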;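 note: OY570 slx delta 5 strain wells were the positive control but not used for scaling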
# IMP-1 inhibitor – IMP-1 metallo-beta-lactamase inhibitors, primary screen, biochemical, epi-absorbance readout, Pseudomonas aeruginosa enzyme; purified IMP-1, nitrocefin hydrolysis, epi-absorbance fluorescence; inhibition, % at 5.6 µM; 290,000 compounds, 0.45% hits; AID 1556, 2009;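 active = inhibition above the mean plus 3 SD of all compounds in the same screening run, cut at about 4.5% in these data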;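 note: 0% = IMP-1 with DMSO and 100% = DMSO wells lacking enzyme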
#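 system = purified recombinant IMP-1 beta-lactamase | amount = 0.2 nM IMP-1, as dispensed | medium = HEPES buffer pH 7.1 with ZnSO4 and Brij 35 | times = 25 °C, 15 min preincubation, 25 min reaction | detection = plate fluorescence quenching by hydrolysis product, ex 480/em 530 nm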
# NLRP3 yeast inh – NALP3 inflammasome inhibitors in reconstituted yeast, primary screen, luminescence, uHTS; Yeast reconstituted NLRP3/ASC/caspase-1, beta-gal luminescence, 24 h; inhibition, % at 10 µM; 330,000 compounds, 0.39% hits; AID 2825, 2010;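 active = inhibition of 50% or more; inactive = inhibition below 50%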;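 note: plate controls were induced DMSO wells for no effect and uninduced yeast grown without galactose for full effect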
# PolyA inh – polyadenylation inhibitors in yeast reporter cells, primary screen, luminescence, S. cerevisiae. S. cerevisiae SKY197-pL101 polyadenylation reporter, beta-gal luminescence; efflux-impaired pdr1/pdr3 knockout yeast; score 100 = 6 SD above DMSO. 300,000 compounds, 0.02% hits. AID 1875, 2009. activity score, % at 12 µM;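 active = lowest replicate activity score at least 50, where 100 means six control SD above control mean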;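 note: yeast exposed to compound for 9 h at 30 °C; higher score means more reporter readthrough which indicates perturbed polyadenylation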
# VIM-2 inh – VIM-2 metallo-beta-lactamase inhibitors, primary screen, biochemical, epi-absorbance readout, Pseudomonas aeruginosa enzyme; 290,000 compounds, 0.89% hits; AID 1527, 2009; inhibition, % at 5.6 µM; purified VIM-2, nitrocefin hydrolysis, epi-absorbance fluorescence;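 active = inhibition above the mean of all tested compounds plus 3 SD, cutoff set per screening run, cut at about 7.5% in these data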;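 note: red hydrolysis product quenches plate fluorescence so inhibitors raise well fluorescence; 0% = enzyme with DMSO and 100% = DMSO without enzyme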
# NALP3 confirm – NALP3 inhibitors retested in yeast, confirmation, luminescence, single concentration; shares compounds with NLRP3 yeast inh; AID 435006, 2010; inhibition, % at 10 µM; 1,300 compounds, 81% hits; yeast expressing human NALP3; in the data active = inhibition above about 48%
# Casp1-ASC yeast – CASP1-PYCARD signaling inhibition in yeast, confirmatory test, counterassay for NLRP3 inhibitor program, one-dose; 1,000 compounds, 66% hits; inhibition, % at 10 µM; yeast expressing Caspase-1-ASC, luminescence counter screen; shares compounds with NLRP3 yeast inh
# NALP3 yeast rt – NALP3 inhibitors in yeast, repeat test, confirmation, luminescence, single concentration, retest. yeast expressing human NALP3, luminescence read-out. 1,000 compounds, 53% hits. shares compounds with NLRP3 yeast inh. inhibition, % at 10 µM. AID 488794, 2010
# * marks the source's active call; other numbers are inactive results; · = no result shown; + = active, no number. Hits are enriched below; roughly 2.9% of the tested compounds scored in any of these assays. Cut-off read from the data, not from the text of the source, unless noted: active = inhibition above about 50%; inactive = the rest.
SMILES,NALP1 yeast inh,Mot1-301 SUMO,IMP-1 inhibitor,NLRP3 yeast inh,PolyA inh,VIM-2 inh,NALP3 confirm,Casp1-ASC yeast,NALP3 yeast rt
O=C(O)c1nnn(-c2cccc(C(F)(F)F)c2)c1-c1ccccc1,21,4,-2,5,-5,-1,·,·,·
O=C(C1CCCN1S(=O)(=O)c1cccc2cccnc12)N1CCn2c1nc1ccccc12 (stereo unspecified),17,-8,-3,-9,-7,-2,·,·,·
COc1ccc(-c2nnc(SCc3cccc(C#N)c3)o2)cc1,0,-8,-3,54*,15,-1,37,·,·
O=C1C=C(NCc2ccncc2)CC(c2ccccc2)C1 (stereo unspecified),7,7,-4,8,10,-2,·,·,·
CCN1C(=O)[C@@H]2[C@@H](c3ccc(SC4CCCCC4)c(OC)c3)N3CCC[C@@]3(C(=O)OC)[C@@H]2C1=O,·,5,·,-2,·,·,·,·,·
COC(=O)C1CCN(C(=O)c2oc3c(Cl)cc(C)cc3c2C)CC1,13,-16,-4,25,-19,-2,·,·,·
CCCCOc1ccc(C2/C(=C(\O)c3ccc4c(c3)OCCO4)C(=O)C(=O)N2CCCN2CCOCC2)cc1 (stereo unspecified),19,5,0,60*,1,-1,55*,68*,54*
O=C(C[n+]1ccccc1)N/N=C/c1cc(Br)cc(Br)c1O,34,-18,-1,78*,-67,2,53*,87*,77*
COc1cc(CN2CCC(n3nccc3NC(=O)CCCc3ccccc3)CC2)ccc1F,22,-4,-1,3,-3,1,·,·,·
COc1ccccc1C(C[N+](=O)[O-])c1c(N)n(C)c(=O)n(C)c1=O (stereo unspecified),+,594*,-3,77*,-14,0,51*,75*,49
CN1CCN(c2c(/C=N/O)c3ccccc3n2C)CC1,13,-19,0,-3,7,-3,·,·,·
O=C(COc1ccccc1Cl)Nc1ccccc1C(=O)N1CCCCC1,12,3,-2,16,-5,-1,·,·,·
Cc1cc(C)c(C#N)c(SCc2nc3ccccc3[nH]2)n1,16,12,-4,54*,12,-2,44,36,41
COc1ccc(C2Nc3ccccc3C(=O)N2NS(=O)(=O)c2ccc(C)cc2)c(OC)c1 (stereo unspecified),11,-22,-2,15,13,-1,·,·,·
CC1CCCC(N2CCN(C(=O)c3ccc([N+](=O)[O-])cc3)CC2)C1 (stereo unspecified),-10,4,-3,21,-9,-1,·,·,·
Cc1cc(C)cc(NC(=O)COC(=O)CC2CCCC2)c1,·,51,·,11,·,·,·,·,·
Cc1ccc(S(=O)(=O)Nc2ccc(-c3ccc4nncn4n3)cc2)cc1,·,-8,·,17,-6,·,·,·,·
O=C(NNC(=O)c1ccc(Oc2ccc(C3SCCS3)cc2)o1)c1ccc(Cl)cc1,·,6,5.2*,53*,-13,-1,34,·,·
O=C(Cc1cccc(Cl)c1)Nc1ccc(Br)cc1,2,-3,-3,54*,-8,-3,39,57*,48
O=C(COc1ccc(Br)cc1Cl)NC1CCCCC1,38,-7,0,53*,-14,-3,4,·,·
Cn1cc(/C(Cc2ccccc2)=N\O)c2ccccc21,25,29,-1,56*,-32,3,68*,37,42
O=C1/C(=C/c2ccccc2[N+](=O)[O-])COc2ccccc21,6,-12,-1,71*,-14,-1,62*,85*,74*
CC(CCc1ccccc1)NS(=O)(=O)c1ccc(Cl)c(C(=O)O)c1 (stereo unspecified),6,-22,-1,7,7,-1,·,·,·
N#Cc1cc2c(nc1SCc1nc3ccccc3[nH]1)CCC2,10,-23,-4,66*,-23,-3,79*,·,·
Cc1ccc(N2C(=O)C3C4C=CC(C4)C3C2=O)cc1 (stereo unspecified),20,-22,-1,7,1,1,·,·,·
SMILES,NALP1 yeast inh,Mot1-301 SUMO,IMP-1 inhibitor,NLRP3 yeast inh,PolyA inh,VIM-2 inh,NALP3 confirm,Casp1-ASC yeast,NALP3 yeast rt
COc1ccc(NC(=O)c2ccc(F)c(F)c2)c2ccccc12,30,28,-2,50*,-9,-1,61*,27,44
Cc1ccc(NC(=O)CN2CCN(C(=O)c3ccco3)CC2)cc1,8,2,-2,18,5,-1,·,·,·
Cn1nnnc1SCC(=O)Nc1ccc(Cl)cc1Cl,5,·,-2,·,·,3,·,·,·
Cc1cccc(NCc2cc(Cl)cc(Cl)c2O)n1,8,217,-3,53*,-18,-1,51*,57*,56*
CN1CCN(c2ccccc2NC(=O)c2cc3c(s2)-c2ccccc2OC3)CC1,·,35,-4,71*,-7,4,76*,82*,76*
CCCCCCCCn1c(=O)c(C(=O)OC)c(N)c2ccccc21,-6,16,-4,60*,-13,-4,28,·,·
Cc1cc(C(=O)CCC(=O)N(C)CC(=O)Nc2ccc(OC(F)(F)F)cc2)c(C)s1,·,·,·,17,·,·,·,·,·
C=CCNc1nc(Cl)nc(Nc2ccc(OCC)cc2)n1,43,-8,1,52*,-2,2,46,38,34
O=C(C1CCN(S(=O)(=O)c2ccc(Br)s2)CC1)N1CCc2ccccc21,-1,-19,-3,55*,-30,-4,64*,61*,43
Cc1ccc(S(=O)(=O)N2c3ccccc3CC2C)cc1 (stereo unspecified),13,68,-1,8,-15,-4,·,·,·
Cc1cc(C)cc(C(=O)/C=C2\NC(=O)CS2)c1,0,-17,-4,66*,11,-1,77*,80*,71*
CS/C(=N\S(=O)(=O)c1cccs1)Nc1cccc(Cl)c1C,14,-29,-2,-118,86*,-4,-3,·,·
CN(C)/C=C1/N=C(c2ccccc2)OC1=O,-2,88,1,1,-3,-2,·,·,·
O=c1c2cc(Br)ccc2nc(-c2ccc([N+](=O)[O-])cc2)n1O,-6,-17,-3,53*,28,-3,79*,46,62*
CN(C)c1ccc(O)c2c1CC1CC3C(N(C)C)C(=O)C(C(N)=O)=C(O)[C@@]3(O)C(=O)C1=C2O (stereo partly specified),·,-17,·,21,10,·,·,·,·

# Compound activity as filed in PubChem.
